Only some compounds are listed: those with a hit (about 2.3% of all), similar ones and a draw of the others.
TRPC6 activator: activates the mouse TRPC6 cation channel; Q61143; HEK293-TRPC6 membrane potential dye fluorescence; stronger effect = higher value; B-score at 10 µM; 310,000 tested, 0.13% active; AID 2550;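 active = B-score of the integrated fluorescence ratio above library mean plus 3 SD, and starting fluorescence ratio within library mean plus 5 SD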;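 also: higher score means more depolarization so channel activation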
Target sequence (Q61143 whole entry, looked up): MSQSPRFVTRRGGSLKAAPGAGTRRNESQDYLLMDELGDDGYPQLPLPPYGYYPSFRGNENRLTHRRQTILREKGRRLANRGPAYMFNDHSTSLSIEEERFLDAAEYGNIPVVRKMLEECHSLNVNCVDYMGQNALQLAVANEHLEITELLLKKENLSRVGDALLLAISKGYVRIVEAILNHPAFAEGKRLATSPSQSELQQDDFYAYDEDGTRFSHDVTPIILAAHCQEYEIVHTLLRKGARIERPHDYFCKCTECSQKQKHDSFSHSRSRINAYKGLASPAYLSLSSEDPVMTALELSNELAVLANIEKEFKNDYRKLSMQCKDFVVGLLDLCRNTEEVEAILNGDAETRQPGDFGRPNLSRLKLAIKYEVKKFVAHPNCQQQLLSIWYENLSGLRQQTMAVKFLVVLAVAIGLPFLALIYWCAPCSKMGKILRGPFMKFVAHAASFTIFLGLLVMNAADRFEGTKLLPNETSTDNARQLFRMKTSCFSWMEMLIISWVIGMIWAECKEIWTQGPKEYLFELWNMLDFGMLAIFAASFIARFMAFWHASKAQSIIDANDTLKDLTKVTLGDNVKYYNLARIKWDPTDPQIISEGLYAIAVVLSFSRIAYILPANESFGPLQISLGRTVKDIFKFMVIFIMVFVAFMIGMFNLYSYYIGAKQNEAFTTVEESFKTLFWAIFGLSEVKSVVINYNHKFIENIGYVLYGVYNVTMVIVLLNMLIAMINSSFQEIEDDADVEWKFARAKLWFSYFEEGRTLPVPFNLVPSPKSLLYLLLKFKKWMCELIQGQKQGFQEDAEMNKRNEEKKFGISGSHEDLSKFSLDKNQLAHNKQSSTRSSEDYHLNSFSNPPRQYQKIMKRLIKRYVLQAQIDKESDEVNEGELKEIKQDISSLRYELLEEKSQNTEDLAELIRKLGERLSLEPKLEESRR
TRPC6 inhibitor: mouse TRPC6 channel inhibition; HEK293-TRPC6, membrane potential dye, ACh-evoked depolarization; stronger effect = lower value; B-score at 10 µM; 310,000 tested, 1.1% active; AID 2553;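 active = B-score under library mean minus 3 SD, initial fluorescence not abnormally high, positive integrated signal ratio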;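 also: B-score derived from integrated fluorescence ratio over the kinetic read; more negative B-score means stronger inhibition of depolarization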
TRPC4 block: TRPC4 (mouse) channel inhibition; HEK293 TRPC4beta/mu-opioid, DAMGO-evoked Fluo4 calcium flux; stronger effect = lower value; B-score at 10 µM; 300,000 tested, 0.39% active; AID 2247;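 active = B-score over 3 SD under the library average, no early fluorescence shift, positive overall ratio signal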
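test system = HEK293 cells with stable TRPC4beta plus mu-opioid receptor expression | detection = Fluo4 Ca2+ flux fluorescence | read-out = integrated fluorescence ratio relative to baseline, converted to per-well B score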
TRPC4 act: opens the mouse TRPC4 cation channel; Q9QUQ5; HEK293 TRPC4beta/mu-opioid, Fluo4 calcium fluorescence; stronger effect = higher value; B-score at 10 µM; 310,000 tested, 0.49% active;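 active = B-score above 5 SD of library B-scores, and initial fluorescence ratio not above library mean plus 5 SD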;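 also: positive B-score marks a calcium rise read as TRPC4 activation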
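Assay system – TRPC4beta and mu-opioid receptor HEK293 stable cells · Measured by – Fluo4 fluorescence, kinetic · Schedule – dye loading 45 min room temperature, 110 s kinetic read · Read-out – B-scored integrated calcium fluorescence ratio · Controls – buffer and maximal DAMGO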
TRPC4 PAM: allosterically enhances the mouse TRPC4 cation channel; Q9QUQ5; HEK293 TRPC4beta/mu-opioid, DAMGO EC20, Fluo-4 Ca2+ flux; stronger effect = higher value; B-score at 10 µM; 310,000 tested, 0.42% active; AID 2227;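 active = B-score of calcium response area above 5 SD of library B-scores, with initial fluorescence ratio within 5 SD of library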;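 also: B-score of integrated fluorescence ratio over time as area under calcium response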
TRPC4 sel inh 2: second check of whether TRPC6 inhibitors also affect mouse TRPC4; inhibition, % at 10 µM; HEK293 TRPC4/MOR, membrane potential dye fluorescence; channel activated by saturating DAMGO dose; 920 tested, 42% active; AID 2776; shares compounds with TRPC6 inhibitor;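 active = compounds whose fluorescence signal differed from control wells by over 3 SD, either direction, in both duplicate plates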
TRPC4 spec: selectivity of TRPC6 inhibitors: effect on mouse TRPC4. shares compounds with TRPC6 inhibitor. HEK293 TRPC4/mu-opioid, membrane potential fluorescence. activity change, negative = inhibition, % at 10 µM. 920 tested, 61% active. AID 2777;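 active = rise or fall in signal beyond 3 SD of buffer-only wells in both replicate plates, either sign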;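 also: integrated kinetic ratio of fluorescence range over baseline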
HEK293 MPD ctr 2-1: second check of TRPC6 inhibitor effects in parental HEK293 cells; signal change vs control, % at 10 µM; parental HEK293 membrane potential dye fluorescence; maximal acetylcholine challenge after compound addition; shares compounds with TRPC6 inhibitor; 920 tested, 31% active;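 active = membrane potential signal moving either way by over 3 SD of the maximum-effect control, in both duplicate plates, meaning non-specific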
HEK293 MPD ctr-1: counter-screen for TRPC6 inhibitors: effect in parental HEK293 cells; membrane potential signal change, % at 10 µM; parental HEK293 membrane potential dye fluorescence; shares compounds with TRPC6 inhibitor; 920 tested, 60% active;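 active = membrane potential signal shifting up or down by more than 3 SD of buffer-only wells, on both duplicate plates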
HEK293 MPD ctr-2: parental HEK293 nonspecific activity of TRPC6 modulators; shares compounds with TRPC6 inhibitor; membrane potential dye fluorescence; membrane potential signal change, % at 10 µM; 2,400 tested, 51% active; AID 488924;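 active = membrane potential signal moves up or down beyond 5 SD from buffer-only wells, on both duplicate plates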
HEK293 MPD ctr 2-2: second check of TRPC6 modulator effects in parental HEK293 cells; shares compounds with TRPC6 inhibitor; membrane potential dye fluorescence; after compound, maximal acetylcholine stimulation; inhibition, % at 10 µM; 2,400 tested, 14% active; AID 488926;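 active = membrane potential signal drops by more than 5 SD from the mean control signal, in both duplicate plates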;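 also: plate controls were acetylcholine ECmax control wells for no effect and buffer only wells for full effect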
TRPC4 ctr mod: tests whether TRPC6 modulators also affect mouse TRPC4. shares compounds with TRPC6 inhibitor. AID 488927. percent change from control (negative = decrease, positive = increase), % at 10 µM. 2,400 tested, 69% active. HEK293 TRPC4/mu-opioid, membrane potential fluorescence;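 active = membrane potential signal moved up or down beyond 5 SD of buffer control wells, in both duplicate plates, actives on both sides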;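 also: plate controls were assay buffer wells for no effect and DAMGO maximal-effect wells for full effect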
TRPC4/MOR inh 2: mouse TRPC4 off-target activity of TRPC6 modulators, second screen; inhibition, % at 10 µM; HEK293 TRPC4/mu-opioid, membrane potential dye fluorescence; stimulated with maximal-effect DAMGO; AID 488928; shares compounds with TRPC6 inhibitor; 2,400 tested, 55% active;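 active = drop in membrane potential signal beyond 5 SD of the control wells in both duplicate plates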;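 also: TRPC4 counter screen for TRPC6 hits run under conditions tuned for TRPC6 not TRPC4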
TRPC6 inh conf: confirmation of mouse TRPC6 inhibitors; shares compounds with TRPC6 inhibitor; AID 488960; 3,300 tested, 43% active; HEK293-TRPC6, membrane potential dye, ACh-evoked depolarization; inhibition, % at 10 µM;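 active = fluorescence ratio falls more than 5 SD below the full-stimulation control mean, in both duplicate runs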;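 also: integrated fluorescence ratio of peak minus minimum over baseline after agonist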
TRPC6 act confirm: confirmation of mouse TRPC6 activators; shares compounds with TRPC6 inhibitor; HEK293-TRPC6 membrane potential dye fluorescence, FDSS; activation, % at 10 µM; 2,800 tested, 11% active; AID 488961;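 active = ratio signal rise beyond 5 SD above unstimulated control wells' mean, seen in both duplicate runs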;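 also: plate controls were buffer EC0 wells for no effect and acetylcholine ECmax response for full effect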
Starred values were filed as active, the others as inactive.

`COc1ccc(S(=O)(=O)N2CCCCCC2)cc1C(=O)NCCOc1ccc(C)cc1` gave TRPC6 activator inactive, TRPC6 inhibitor -5.51*, TRPC4 block inactive, TRPC4 act inactive, TRPC4 PAM inactive, HEK293 MPD ctr-2 172.0%*, HEK293 MPD ctr 2-2 inactive, TRPC4 ctr mod 27.0%*, TRPC4/MOR inh 2 inactive and TRPC6 inh conf inactive.
Screening COC(=O)c1ccc(CNC(=O)Cn2nnnc2CN(C)C(C)C)cc1 returned TRPC6 activator inactive, TRPC6 inhibitor inactive, TRPC4 block inactive, TRPC4 act inactive and TRPC4 PAM inactive.
`COc1ccc(S(=O)(=O)N2CCN(c3cc(-c4ccccc4)nc4ncnn34)CC2)cc1` gave TRPC6 activator inactive, TRPC6 inhibitor inactive, TRPC4 block inactive, TRPC4 act inactive and TRPC4 PAM inactive.
Cc1ccc(Nc2c(-c3ccccn3)nc3cc(C)ccn23)cc1 was read as TRPC6 activator inactive, TRPC6 inhibitor -5.46*, TRPC4 block inactive, TRPC4 act inactive, TRPC4 PAM inactive, HEK293 MPD ctr-2 -134.0%*, HEK293 MPD ctr 2-2 inactive, TRPC4 ctr mod -27.0%*, TRPC4/MOR inh 2 71.5%*, TRPC6 inh conf inactive and TRPC6 act confirm inactive.
Screening Cc1cc(C)cc(N(C(=O)Cc2cccs2)C(C(=O)NC2CCCCC2)c2ccccn2)c1 (stereo not given) returned TRPC6 activator inactive, TRPC6 inhibitor inactive, TRPC4 block inactive, TRPC4 act inactive and TRPC4 PAM inactive.
For Nc1nc(Nc2ccccc2)nc2ccccc12 the results were TRPC6 activator inactive, TRPC6 inhibitor -22*, TRPC4 block inactive, TRPC4 act inactive, TRPC4 PAM inactive, HEK293 MPD ctr-2 -199.5%*, HEK293 MPD ctr 2-2 90.5%*, TRPC4 ctr mod -45.5%*, TRPC4/MOR inh 2 86.5%*, TRPC6 inh conf 85.5%* and TRPC6 act confirm inactive.
`C/C(=N\NC(=S)NCCc1ccccc1)c1ccc(C)cc1` gave TRPC6 activator inactive, TRPC6 inhibitor -5.3*, TRPC4 block inactive, TRPC4 act inactive, TRPC4 PAM inactive, HEK293 MPD ctr-2 187.0%*, HEK293 MPD ctr 2-2 inactive, TRPC4 ctr mod -15.0%*, TRPC4/MOR inh 2 inactive, TRPC6 inh conf inactive and TRPC6 act confirm inactive.
`CCCCCCOC(=O)C(C#N)c1nc2ccccc2nc1N1CCN(CC)CC1` (stereo not given) gave TRPC6 activator inactive, TRPC6 inhibitor -5.33*, TRPC4 block inactive, TRPC4 act inactive, TRPC4 PAM inactive, HEK293 MPD ctr-2 inactive, HEK293 MPD ctr 2-2 inactive, TRPC4 ctr mod -29.0%*, TRPC4/MOR inh 2 70.5%*, TRPC6 inh conf inactive and TRPC6 act confirm inactive.
For O=[N+]([O-])c1cccc(-c2nnc(-c3ccccc3)o2)c1 the results were TRPC6 activator inactive, TRPC6 inhibitor inactive, TRPC4 block inactive, TRPC4 act inactive and TRPC4 PAM inactive.
Screening O=C1NCCCC1C(=O)Nc1ccccc1C(F)(F)F (stereo not given) returned TRPC6 activator inactive, TRPC6 inhibitor inactive, TRPC4 block inactive, TRPC4 act inactive and TRPC4 PAM inactive.
CCN(CC)CCN(C(=O)c1ccc(C(=O)c2ccccc2)cc1)c1nc2c(OC)cccc2s1 was read as TRPC6 activator inactive, TRPC6 inhibitor inactive, TRPC4 block inactive, TRPC4 act inactive and TRPC4 PAM inactive.
`CC1(C)CC(N=C2C([N+](=O)[O-])=CC=C3C2=NC2(CCCCC2)N3O)CC(C)(C)N1` gave TRPC6 activator inactive, TRPC6 inhibitor -5.25*, TRPC4 block inactive, TRPC4 act inactive, TRPC4 PAM inactive, HEK293 MPD ctr-2 -130.5%*, HEK293 MPD ctr 2-2 inactive, TRPC4 ctr mod -26.0%*, TRPC4/MOR inh 2 29.5%*, TRPC6 inh conf inactive and TRPC6 act confirm inactive.
Screening CC(C)OCCCNC(=O)CN1C(=O)c2cccc3cccc1c23 returned TRPC6 activator inactive, TRPC6 inhibitor inactive, TRPC4 block inactive, TRPC4 act inactive and TRPC4 PAM inactive.
`NCCCCCc1nnc(SCc2ccc(Cl)c(Cl)c2)o1` gave TRPC6 activator inactive, TRPC6 inhibitor -6.17*, TRPC4 block inactive, TRPC4 act inactive, TRPC4 PAM inactive, HEK293 MPD ctr-2 inactive, HEK293 MPD ctr 2-2 inactive, TRPC4 ctr mod inactive, TRPC4/MOR inh 2 66.0%*, TRPC6 inh conf 59.5%* and TRPC6 act confirm inactive.
COc1ccc(NC(=O)C(=O)NCCN2CCN(C(=O)c3ccco3)CC2)cc1 was read as TRPC6 activator inactive, TRPC6 inhibitor inactive, TRPC4 block inactive, TRPC4 act inactive and TRPC4 PAM inactive.
For CC(C)(C)NCc1ccccc1OCc1cccs1 the results were TRPC6 activator inactive, TRPC6 inhibitor -9.81*, TRPC4 block -7*, TRPC4 act inactive, TRPC4 PAM inactive, TRPC4 sel inh 2 31.0%*, TRPC4 spec 38.3%*, HEK293 MPD ctr 2-1 -19.5%*, HEK293 MPD ctr-1 20.6%* and TRPC6 inh conf 88.9%*.
